Results as given in ChEMBL document CHEMBL5724801, “EUbOPEN Chemogenomics Library - Multiplex” (2024).
Where “and” joins values, the source holds several entries; their conditions need not be identical. Identical values can stand only once.

Test system: Fibroblast
Experiment: Multiplex assay against human fibroblast
Format: toxicity, cell-based
Outline: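 Compound was added to live cells that had been stained at seeding with Hoechst33342, BioTracker Green Microtubule Cytoskeleton Dye, MitoTracker Red and Annexin V Alexa Fluor 680, and imaging followed on a CQ1 microscope at 37°C and 5% CO2. CellPathfinder machine-learning gating divided cells into Hoechst high-intensity objects or normal cells, normal cells into healthy, pyknosed or fragmented nuclei, and pyknosed cells into mitotic or apoptotic. Tubulin, mitochondrial-mass and membrane-permeability phenotypes are per cents of healthy-nucleus cells.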

[1] = 12 h, 1 µM, compound concentration 1 uM
[2] = 12 h, 10 µM, compound concentration 10 uM
[3] = 24 h, 1 µM, compound concentration 1 uM
[4] = 24 h, 10 µM, compound concentration 10 uM
[5] = 48 h, 1 µM, compound concentration 1 uM
[6] = 48 h, 10 µM, compound concentration 10 uM

CCNC1(C(N)=O)CCN(c2ncnc3c2nc(-c2ccccc2Cl)n3-c2ccc(Cl)cc2)CC1 [OTENABANT]
Population Apoptotic (%) [1]: 26% and 37% | Population Fragmented Nuclei (%) [1]: 19% and 25% | Population Healthy Nuclei (%) [1]: 63% and 48% | Population Hoechst High Intensity Objects (%) [1]: 6% and 2% | Population Membrane Permeable-Phenotype (%) [1]: 1% and 6% | Population Mitochondria Different-Phenotype (%) [1]: 7% and 10% | Population Mitotic Cells (%) [1]: 73% and 62% | Population Normal (%) [1]: 93% and 97% | Population Pyknosed Nuclei (%) [1]: 17% and 26% | Population Tubulin-Different-Phenotype (%) [1]: 44% and 50% | Total Cell Count [1]: 161 and 156 | Population Apoptotic (%) [2]: 57% and 40% | Population Fragmented Nuclei (%) [2]: 22% and 30% | Population Healthy Nuclei (%) [2]: 64% and 48% | Population Hoechst High Intensity Objects (%) [2]: 4% and 3% | Population Membrane Permeable-Phenotype (%) [2]: 0% and 12% | Population Mitochondria Different-Phenotype (%) [2]: 16% and 18% | Population Mitotic Cells (%) [2]: 42% and 59% | Population Normal (%) [2]: 95% and 96% | Population Pyknosed Nuclei (%) [2]: 12% and 21% | Population Tubulin-Different-Phenotype (%) [2]: 90% and 87% | Total Cell Count [2]: 170 and 216 | Population Apoptotic (%) [3]: 26% and 34% | Population Fragmented Nuclei (%) [3]: 17% and 27% | Population Healthy Nuclei (%) [3]: 66% and 43% | Population Hoechst High Intensity Objects (%) [3]: 4% and 5% | Population Membrane Permeable-Phenotype (%) [3]: 0% and 9% | Population Mitochondria Different-Phenotype (%) [3]: 8% and 14% | Population Mitotic Cells (%) [3]: 73% and 65% | Population Normal (%) [3]: 95% and 94% | Population Pyknosed Nuclei (%) [3]: 15% and 29% | Population Tubulin-Different-Phenotype (%) [3]: 44% and 57% | Total Cell Count [3]: 154 and 155 | Population Apoptotic (%) [4]: 54% | Population Fragmented Nuclei (%) [4]: 22% and 37% | Population Healthy Nuclei (%) [4]: 64% and 48% | Population Hoechst High Intensity Objects (%) [4]: 2% and 5% | Population Membrane Permeable-Phenotype (%) [4]: 0% and 7% | Population Mitochondria Different-Phenotype (%) [4]: 37% and 30% | Population Mitotic Cells (%) [4]: 45% | Population Normal (%) [4]: 97% and 94% | Population Pyknosed Nuclei (%) [4]: 12% and 13% | Population Tubulin-Different-Phenotype (%) [4]: 96% and 88% | Total Cell Count [4]: 174 and 235 | Population Apoptotic (%) [5]: 68% and 59% | Population Fragmented Nuclei (%) [5]: 18% and 33% | Population Healthy Nuclei (%) [5]: 69% and 42% | Population Hoechst High Intensity Objects (%) [5]: 8% and 5% | Population Membrane Permeable-Phenotype (%) [5]: 0% and 13% | Population Mitotic Cells (%) [5]: 31% and 40% | Population Normal (%) [5]: 91% and 94% | Population Pyknosed Nuclei (%) [5]: 12% and 23% | Population Tubulin-Different-Phenotype (%) [5]: 41% and 72% | Total Cell Count [5]: 167 and 143 | Population Apoptotic (%) [6]: 78% and 61% | Population Fragmented Nuclei (%) [6]: 30% and 46% | Population Healthy Nuclei (%) [6]: 61% and 47% | Population Hoechst High Intensity Objects (%) [6]: 8% and 2% | Population Membrane Permeable-Phenotype (%) [6]: 0% and 7% | Population Mitochondria Different-Phenotype (%) [6]: 49% and 26% | Population Mitotic Cells (%) [6]: 21% and 38% | Population Normal (%) [6]: 91% and 97% | Population Pyknosed Nuclei (%) [6]: 8% and 6% | Population Tubulin-Different-Phenotype (%) [6]: 92% and 89% | Total Cell Count [6]: 187 and 299

O=C1COc2nccc(-c3ccccc3F)c2CN1Cc1cc(C(F)(F)F)cc(C(F)(F)F)c1
Population Apoptotic (%) [1]: 38% and 29% | Population Fragmented Nuclei (%) [1]: 12% and 17% | Population Healthy Nuclei (%) [1]: 74% and 62% | Population Hoechst High Intensity Objects (%) [1]: 2% and 0% | Population Membrane Permeable-Phenotype (%) [1]: 1% | Population Mitochondria Different-Phenotype (%) [1]: 7% and 5% | Population Mitotic Cells (%) [1]: 61% and 70% | Population Normal (%) [1]: 97% and 99% | Population Pyknosed Nuclei (%) [1]: 13% and 20% | Population Tubulin-Different-Phenotype (%) [1]: 27% and 32% | Total Cell Count [1]: 195 and 135 | Population Apoptotic (%) [2]: 54% and 37% | Population Fragmented Nuclei (%) [2]: 15% and 24% | Population Healthy Nuclei (%) [2]: 69% and 51% | Population Hoechst High Intensity Objects (%) [2]: 5% and 8% | Population Membrane Permeable-Phenotype (%) [2]: 0% and 4% | Population Mitochondria Different-Phenotype (%) [2]: 10% and 12% | Population Mitotic Cells (%) [2]: 45% and 62% | Population Normal (%) [2]: 94% and 91% | Population Pyknosed Nuclei (%) [2]: 14% and 23% | Population Tubulin-Different-Phenotype (%) [2]: 66% and 50% | Total Cell Count [2]: 161 and 132 | Population Apoptotic (%) [3]: 53% and 34% | Population Fragmented Nuclei (%) [3]: 11% and 20% | Population Healthy Nuclei (%) [3]: 74% and 58% | Population Hoechst High Intensity Objects (%) [3]: 3% and 2% | Population Membrane Permeable-Phenotype (%) [3]: 0% and 2% | Population Mitochondria Different-Phenotype (%) [3]: 6% and 3% | Population Mitotic Cells (%) [3]: 46% and 65% | Population Normal (%) [3]: 96% and 97% | Population Pyknosed Nuclei (%) [3]: 14% and 20% | Population Tubulin-Different-Phenotype (%) [3]: 23% and 39% | Total Cell Count [3]: 203 and 142 | Population Apoptotic (%) [4]: 66% and 55% | Population Fragmented Nuclei (%) [4]: 18% and 26% | Population Healthy Nuclei (%) [4]: 71% and 56% | Population Hoechst High Intensity Objects (%) [4]: 3% and 6% | Population Membrane Permeable-Phenotype (%) [4]: 0% and 7% | Population Mitochondria Different-Phenotype (%) [4]: 11% and 5% | Population Mitotic Cells (%) [4]: 33% and 45% | Population Normal (%) [4]: 96% and 93% | Population Pyknosed Nuclei (%) [4]: 9% and 16% | Population Tubulin-Different-Phenotype (%) [4]: 57% and 61% | Total Cell Count [4]: 162 and 129 | Population Apoptotic (%) [5]: 75% and 31% | Population Fragmented Nuclei (%) [5]: 16% and 29% | Population Healthy Nuclei (%) [5]: 75% and 55% | Population Hoechst High Intensity Objects (%) [5]: 5% and 6% | Population Membrane Permeable-Phenotype (%) [5]: 0% and 1% | Population Mitochondria Different-Phenotype (%) [5]: 4% and 1% | Population Mitotic Cells (%) [5]: 25% and 68% | Population Normal (%) [5]: 94% and 93% | Population Pyknosed Nuclei (%) [5]: 8% and 14% | Population Tubulin-Different-Phenotype (%) [5]: 28% and 25% | Total Cell Count [5]: 210 and 143 | Population Apoptotic (%) [6]: 72% and 60% | Population Fragmented Nuclei (%) [6]: 20% and 39% | Population Healthy Nuclei (%) [6]: 72% and 49% | Population Hoechst High Intensity Objects (%) [6]: 2% and 5% | Population Membrane Permeable-Phenotype (%) [6]: 0% and 1% | Population Mitochondria Different-Phenotype (%) [6]: 14% and 8% | Population Mitotic Cells (%) [6]: 27% and 40% | Population Normal (%) [6]: 97% and 94% | Population Pyknosed Nuclei (%) [6]: 6% and 11% | Population Tubulin-Different-Phenotype (%) [6]: 62% and 47% | Total Cell Count [6]: 172 and 144
